Measured values published in ChEMBL document CHEMBL5335796, “Novel Psilocin Prodrugs with Altered Pharmacological Properties as Candidate Therapies for Treatment-Resistant Anxiety Disorders” (J Med Chem, 2024).
Activity calls are given as the source filed them. The rule behind the calls is not given here.

Legend:
[1] = Drug metabolism in po dosed C57BL/6 mouse assessed as psilocin formation measured upto 24 hrs by LC-MS analysis; type: ADME, organism-based; conditions: in vivo, dose 1-10 mg/kg
[2] = Metabolic stability in human liver S9 fraction assessed as half life at 2.5 uM measured upto 120 mins in presence of NADPH by LC-MS analysis; type: ADME, subcellular; conditions: s9, 2 h, 2.5 µM
Summary of the method: (§1)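 2.5 μM compound at 37 °C in 50 mM potassium phosphate pH 7.4 with 3 mM MgCl2, 1 mM EDTA and an NADPH regenerating system. […] Sampled at 0–120 min in 20-min steps, acetonitrile quench, LC-MS of parent. T1/2 from one-phase exponential decay fit.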

[3] = Metabolic stability in human liver microsomes assessed as half life at 2.5 uM measured upto 120 mins in presence of NADPH by LC-MS analysis; type: ADME, Microsome; conditions: microsomes, 2 h, 2.5 µM; summary of the method: as §1
[4] = Metabolic stability in human intestine S9 fraction assessed as half life at 2.5 uM measured upto 120 mins in presence of NADPH by LC-MS analysis; type: ADME, subcellular; conditions: s9, 2 h; summary of the method: as §1
[5] = Metabolic stability in human intestine microsomes assessed as half life at 2.5 uM measured upto 120 mins in presence of NADPH by LC-MS analysis; type: ADME, Microsome; conditions: 2 h; summary of the method: as §1
[6] = Metabolic stability in human serum assessed as half life at 2.5 uM measured upto 120 mins in presence of NADPH by LC-MS analysis; type: ADME, cell-free; conditions: 2 h; summary of the method: as §1
[7] = Drug metabolism in human liver S9 fraction assessed as psilocin formation at 2.5 uM after 120 mins by LC-MS analysis; type: ADME, subcellular; conditions: s9, 2 h
Summary of the method: (§2)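 2.5 μM compound in 50 mM potassium phosphate pH 7.4 with 3 mM MgCl2, 1 mM EDTA and an NADPH regenerating system. Incubated at 37 °C with human liver or intestinal S9 or microsomes (400 μg/mL protein) or 10% human AB serum. Acetonitrile quench, then LC-MS; psilocin concentration read at 120 min.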

[8] = Drug metabolism in human liver microsomes assessed as psilocin formation at 2.5 uM after 120 mins by LC-MS analysis; type: ADME, Microsome; conditions: 2 h; summary of the method: as §2
[9] = Drug metabolism in human intestine S9 fraction assessed as psilocin formation at 2.5 uM after 120 mins by LC-MS analysis; type: ADME, subcellular; conditions: s9, 2 h; summary of the method: as §2
[10] = Drug metabolism in human intestine microsomes assessed as psilocin formation at 2.5 uM after 120 mins by LC-MS analysis; type: ADME, Microsome; conditions: 2 h; summary of the method: as §2
[11] = Drug metabolism in human serum assessed as psilocin formation at 2.5 uM after 120 mins by LC-MS analysis; type: ADME, cell-free; conditions: 2 h; summary of the method: as §2
[12] = Drug metabolism in C57BL/6 mouse assessed as psilocin formation at 10 mg/kg, po measured after 8 hrs by LC-MS analysis; type: ADME, organism-based; conditions: in vivo
Mus musculus = experiment: Psychedelic activity in mouse assessed as head-twitch response at 1 mg/kg, po measured after 15 to 30 mins; type: functional, organism-based; conditions: time 15-30 min
Summary of the method: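 C57BL/6 mice, singly housed for 2 days, with 30-min predose chamber acclimation. Single oral 1 mg/kg dose from 100 mM DMSO stock diluted in 0.9% saline; vehicle 1% DMSO in saline. Video-recorded after dosing; head twitches scored blind per 15-min interval (reference time course) or for the 15–30 min window. n = 2–4; one-way ANOVA.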

Structure (SMILES)	Drug metabolism [1]	t1/2 [2]	t1/2 [3]	t1/2 [4]	t1/2 [5]	t1/2 [6]	Drug metabolism [7]	Drug metabolism [8]	Drug metabolism [9]	Drug metabolism [10]	Drug metabolism [11]	Drug metabolism [12]	Activity (Mus musculus)
CN(C)CCc1cn(C(=O)OCc2ccccc2)c2cccc(OC(=O)OCc3ccccc3)c12	Dose-Dependent Effect	22 min	52 min	16 min	13 min	0.8 min	0 µM	0 µM	0 µM	0 µM	0 µM	Metabolite_Notdetected	
CC(C)[Si](C(C)C)(C(C)C)n1cc(CCN(C)C)c2c(OC(=O)OCC3CC3)cccc21		49 min	31 min	24 min	24 min	26 min	0.072 µM	0.186 µM	0.018 µM	0.096 µM	0 µM		
CN(C)CCc1c[nH]c2cccc(OC(=O)c3cccc(C(=O)Oc4cccc5[nH]cc(CCN(C)C)c45)c3)c12			241 min	445 min	621 min	101 min	0 µM	0 µM	0 µM	0 µM	0 µM		
CCC(=O)Oc1cccc2c1c(CCN(C)C)cn2[Si](C(C)C)(C(C)C)C(C)C		3 min	2 min	2 min	2 min	49 min	0.204 µM	0.244 µM	0 µM	0.053 µM	0 µM		
CCC(=O)OCOc1cccc2c1c(CCN(C)C)cn2C(=O)CC		16 min	13 min	52 min	22 min	0.8 min	0 µM	0.001 µM	0 µM	0 µM	0 µM		
CN(C)CCc1c[nH]c2cccc(O[Si](C)(C)C(C)(C)C)c12	Dose-Dependent Effect	191 min	347 min				0 µM	0.012 µM	0 µM	0 µM	0 µM	Metabolite_Notdetected	Active
CC(C)[Si](Oc1cccc2[nH]cc(CCN(C)C)c12)(C(C)C)C(C)C	Dose-Dependent Effect	96 min	104 min	57 min	27 min		0 µM	0 µM	0 µM	0 µM	0.142 µM	Metabolite_Notdetected	
CN(C)CCc1c[nH]c2cccc(O[Si](c3ccccc3)(c3ccccc3)C(C)(C)C)c12		391 min	229 min				0 µM	0 µM	0 µM	0 µM	0 µM		
CC(C)[Si](C(C)C)(C(C)C)n1cc(CCN(C)C)c2c(OCc3ccc(F)cc3)cccc21		60 min	27 min	64 min	50 min		0 µM	0 µM	0 µM	0 µM	0 µM		
CN(C)CCc1c[nH]c2cccc(OP(=O)(Oc3ccccc3)Oc3ccccc3)c12	Dose-Dependent Effect	96 min	43 min	52 min	28 min		0.073 µM	0 µM	0 µM	0.076 µM	0.069 µM	Metabolite_Notdetected	
CC(C)[Si](C(C)C)(C(C)C)n1cc(CCN(C)C)c2c(OC(=O)c3ccc(Br)cc3)cccc21		15 min	25 min	16 min	11 min		0.656 µM	1.659 µM	0.195 µM	0.887 µM	0 µM		
COC(=O)c1cccc(C(=O)Oc2cccc3[nH]cc(CCN(C)C)c23)c1		33 min	22 min			33 min	0.451 µM	0.919 µM	0.166 µM	0.241 µM	3.148 µM		
CN(C)CCc1c[nH]c2cccc(OC(=O)c3cccc4c3OCCO4)c12	Dose-Dependent Effect	529 min	390 min		113 min		0.145 µM	0.329 µM	0 µM	0 µM	0 µM	Metabolite_Notdetected	inactive
CN(C)CCc1c[nH]c2cccc(OC(=O)c3ccc(Br)cc3)c12	Dose-Dependent Effect	39 min	87 min	69 min	71 min	19 min	0.689 µM	1.31 µM	0 µM	0.018 µM	2.01 µM	Metabolite_Notdetected	
COCCOCCOCC(=O)Oc1cccc2[nH]cc(CCN(C)C)c12		16 min	5 min	72 min	60 min	0.8 min	0 µM	0.494 µM	0 µM	0 µM	0 µM		
CC(C)OC(=O)OCOc1cccc2c1c(CCN(C)C)cn2COC(=O)OC(C)C	Dose-Dependent Effect	293 min	104 min	266 min	894 min	3 min	0.186 µM	0.056 µM	0 µM	0 µM	0 µM	Metabolite_Notdetected	
CCOC(=O)[C@@H](C)NP(=O)(Oc1ccccc1)Oc1cccc2c1c(CCN(C)C)cn2[Si](C(C)C)(C(C)C)C(C)C (stereo not given in full)		26 min	22 min	39 min	29 min	145 min	0.153 µM	0.324 µM	0.47 µM	0 µM	0 µM		
CC(C)[Si](C(C)C)(C(C)C)n1cc(CCN(C)C)c2c(OC(=O)Sc3ccccc3)cccc21		7 min	9 min	24 min	13 min	32 min	0.133 µM	0.206 µM	0 µM	0 µM	0 µM		
CN(C)CCc1c[nH]c2cccc(OC(=O)OCC(Cl)(Cl)Cl)c12			277 min	221 min	150 min	182 min	0.133 µM	0.057 µM	0 µM	0 µM	0 µM		
CN(C)CCc1c[nH]c2cccc(OP3(=O)OCC(C)(C)CO3)c12							0.011 µM	0 µM	0 µM	0 µM	0 µM		
